Test results taken from ChEMBL document CHEMBL5316310, “Discovery of MK-8189, a Highly Potent and Selective PDE10A Inhibitor for the Treatment of Schizophrenia” (J Med Chem, 2023).
Converted amounts (≈) assume the structure as drawn. The source made the active and inactive calls. The calls are words filed in the database; no cut-off is given here.

How the values were obtained:
[1] = Selectivity ratio of Ki for N-terminal GST-tagged human recombinant PDE5A1 (1 to 875 residues) expressed in baculovirus-infected Sf9 cells to Ki for human PDE10A2 transfected in human AD293 cells cytosolic fraction
[2] = target: Voltage-gated inwardly rectifying potassium channel KCNH2 (Homo sapiens, UniProt Q12809); test: Displacement of MK499 from hERG; assay type: toxicity
[3] = Selectivity ratio of Ki for N-terminal GST-tagged full length human recombinant PDE9A2 expressed in baculovirus-infected Sf9 cells to Ki for human PDE10A2 transfected in human AD293 cells cytosolic fraction
[4] = Selectivity ratio of Ki for N-terminal GST-tagged human recombinant PDE1A expressed in baculovirus-infected Sf9 cells to Ki for human PDE10A2 transfected in human AD293 cells cytosolic fraction
[5] = Selectivity ratio of Ki for N-terminal GST-tagged and C-terminal His-tagged human recombinant PDE7A (122 to 456 residues) expressed in baculovirus-infected Sf9 cells to Ki for human PDE10A2 transfected in human AD293 cells cytosolic fraction
[6] = Selectivity ratio of Ki for N-terminal GST-tagged human recombinant PDE11A4 (1 to 943 residues) expressed in baculovirus-infected Sf9 cells to Ki for human PDE10A2 transfected in human AD293 cells cytosolic fraction
[7] = Selectivity ratio of Ki for N-terminal His-GST-tagged human recombinant PDE3A(669 to 1141 residues) expressed in baculovirus-infected Sf9 cells to Ki for human PDE10A2 transfected in human AD293 cells cytosolic fraction
[8] = Selectivity ratio of Ki for N-terminal GST-tagged full length human recombinant PDE8A1 expressed in baculovirus-infected Sf9 cells to Ki for human PDE10A2 transfected in human AD293 cells cytosolic fraction
[9] = Selectivity ratio of Ki for Rhesus monkey PDE2A3 transfected in AD293 cells cytosolic fraction to Ki for human PDE10A2 transfected in human AD293 cells cytosolic fraction; assay type: cell-based
[10] = Selectivity ratio of Ki for N-terminal GST-tagged human recombinant PDE4A1A (1 to 647 residues) expressed in baculovirus-infected Sf9 cells to Ki for human PDE10A2 transfected in human AD293 cells cytosolic fraction
[11] = target: cAMP and cAMP-inhibited cGMP 3',5'-cyclic phosphodiesterase 10A (Homo sapiens, UniProt Q9Y233); test: Inhibition of human PDE10A2 transfected in human AD293 cells cytosolic fraction using cAMP as substrate by fluorescence polarization assay; assay type: subcellular, Cytosol
[12] = Aqueous solubility of the compound at pH 7; assay type: physicochemical; settings: buffer
[13] = target: ATP-dependent translocase ABCB1 (Rattus norvegicus, UniProt P43245); test: (§1) Substrate activity at rat P-gp assessed as efflux ratio; assay type: ADME
[14] = target: P-gp (ABCB1) (Rattus norvegicus, UniProt P43245); test: as §1; assay type: ADME
[15] = Unbound plasma clearance in rat; assay type: ADME; settings: in vivo
Summary of the method: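 Rat unbound clearance (CLu) was calculated by dividing the measured rat plasma clearance by the rat plasma free fraction.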

[16] = tested on: Rattus norvegicus; test: Cognitive-enhancing activity in rat assessed as improvement in novel object recognition at 0.56 mg/kg, po measured after 1 hr by novel object recognition test; assay type: functional, organism-based
Summary of the method: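 Novel object recognition in rats: oral dosing, then discrimination of a novel object from one seen 48 h earlier. Doses 0.08–0.25 mg/kg; donepezil 0.56 mg/kg as positive control. Groups compared with vehicle (p < 0.05). Plasma for exposure taken 1 h post dose, n = 4/group.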

Chain of P-gp (ABCB1) (P43245 whole entry): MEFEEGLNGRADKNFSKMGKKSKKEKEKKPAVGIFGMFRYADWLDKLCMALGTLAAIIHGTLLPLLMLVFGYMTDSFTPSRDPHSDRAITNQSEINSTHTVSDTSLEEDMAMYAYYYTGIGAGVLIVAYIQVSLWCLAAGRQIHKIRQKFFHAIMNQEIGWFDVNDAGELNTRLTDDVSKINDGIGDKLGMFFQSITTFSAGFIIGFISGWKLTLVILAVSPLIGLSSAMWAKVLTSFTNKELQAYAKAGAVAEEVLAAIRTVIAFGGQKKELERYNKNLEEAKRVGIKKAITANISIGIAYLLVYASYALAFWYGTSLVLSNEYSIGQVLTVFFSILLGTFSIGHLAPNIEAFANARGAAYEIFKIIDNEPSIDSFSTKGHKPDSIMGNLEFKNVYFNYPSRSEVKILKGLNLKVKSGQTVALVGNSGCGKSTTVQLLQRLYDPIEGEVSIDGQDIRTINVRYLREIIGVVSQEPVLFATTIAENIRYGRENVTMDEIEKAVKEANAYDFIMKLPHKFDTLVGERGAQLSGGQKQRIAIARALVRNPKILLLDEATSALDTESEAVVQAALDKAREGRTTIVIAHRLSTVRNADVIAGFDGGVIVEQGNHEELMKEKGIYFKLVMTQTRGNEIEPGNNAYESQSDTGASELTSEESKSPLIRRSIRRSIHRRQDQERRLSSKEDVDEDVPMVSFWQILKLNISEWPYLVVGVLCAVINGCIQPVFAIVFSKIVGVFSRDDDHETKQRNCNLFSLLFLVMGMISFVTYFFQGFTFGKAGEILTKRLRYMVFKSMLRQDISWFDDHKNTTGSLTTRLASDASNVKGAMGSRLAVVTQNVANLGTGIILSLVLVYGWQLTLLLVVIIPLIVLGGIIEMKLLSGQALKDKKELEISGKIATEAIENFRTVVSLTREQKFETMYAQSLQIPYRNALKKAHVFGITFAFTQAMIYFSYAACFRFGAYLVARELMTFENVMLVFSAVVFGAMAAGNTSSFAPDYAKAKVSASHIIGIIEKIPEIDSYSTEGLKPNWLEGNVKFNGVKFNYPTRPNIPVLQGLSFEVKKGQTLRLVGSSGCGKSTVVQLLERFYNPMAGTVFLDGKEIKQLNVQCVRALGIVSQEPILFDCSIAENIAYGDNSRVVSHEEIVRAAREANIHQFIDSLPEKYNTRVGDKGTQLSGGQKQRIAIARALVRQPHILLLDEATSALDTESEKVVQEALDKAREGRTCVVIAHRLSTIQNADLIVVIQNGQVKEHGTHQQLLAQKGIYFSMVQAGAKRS
Chain of cAMP and cAMP-inhibited cGMP 3',5'-cyclic phosphodiesterase 10A (Q9Y233 whole entry): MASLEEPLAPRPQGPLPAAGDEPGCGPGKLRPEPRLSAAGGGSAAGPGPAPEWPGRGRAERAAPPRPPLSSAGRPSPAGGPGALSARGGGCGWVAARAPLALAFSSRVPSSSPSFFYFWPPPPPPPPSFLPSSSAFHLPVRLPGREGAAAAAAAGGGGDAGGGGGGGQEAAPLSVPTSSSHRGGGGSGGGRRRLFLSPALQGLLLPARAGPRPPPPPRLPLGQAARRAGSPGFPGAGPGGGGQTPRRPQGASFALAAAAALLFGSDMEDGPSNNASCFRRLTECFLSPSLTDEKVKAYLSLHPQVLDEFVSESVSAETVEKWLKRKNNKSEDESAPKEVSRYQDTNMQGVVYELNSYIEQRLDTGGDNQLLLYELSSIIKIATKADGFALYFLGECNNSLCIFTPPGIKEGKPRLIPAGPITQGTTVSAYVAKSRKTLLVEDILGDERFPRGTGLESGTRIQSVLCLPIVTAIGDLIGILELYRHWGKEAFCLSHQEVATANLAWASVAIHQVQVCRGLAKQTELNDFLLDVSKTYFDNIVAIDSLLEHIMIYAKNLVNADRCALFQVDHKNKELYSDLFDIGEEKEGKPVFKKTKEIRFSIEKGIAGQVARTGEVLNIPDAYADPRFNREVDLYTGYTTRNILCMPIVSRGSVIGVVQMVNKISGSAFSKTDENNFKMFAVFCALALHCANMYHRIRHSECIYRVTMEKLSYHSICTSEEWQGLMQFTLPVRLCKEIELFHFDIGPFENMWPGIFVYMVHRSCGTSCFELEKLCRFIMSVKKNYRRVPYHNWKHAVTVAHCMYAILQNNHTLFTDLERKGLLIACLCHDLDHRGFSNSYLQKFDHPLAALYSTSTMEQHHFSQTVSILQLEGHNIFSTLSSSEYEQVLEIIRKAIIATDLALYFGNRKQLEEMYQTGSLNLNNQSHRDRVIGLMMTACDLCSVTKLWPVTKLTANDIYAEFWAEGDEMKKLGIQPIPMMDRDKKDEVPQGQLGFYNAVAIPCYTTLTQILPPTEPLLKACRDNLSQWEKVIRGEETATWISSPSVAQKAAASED
Chain of ATP-dependent translocase ABCB1 (P43245 whole entry): as the sequence (P43245 whole entry) above
Chain of Voltage-gated inwardly rectifying potassium channel KCNH2 (Q12809 whole entry): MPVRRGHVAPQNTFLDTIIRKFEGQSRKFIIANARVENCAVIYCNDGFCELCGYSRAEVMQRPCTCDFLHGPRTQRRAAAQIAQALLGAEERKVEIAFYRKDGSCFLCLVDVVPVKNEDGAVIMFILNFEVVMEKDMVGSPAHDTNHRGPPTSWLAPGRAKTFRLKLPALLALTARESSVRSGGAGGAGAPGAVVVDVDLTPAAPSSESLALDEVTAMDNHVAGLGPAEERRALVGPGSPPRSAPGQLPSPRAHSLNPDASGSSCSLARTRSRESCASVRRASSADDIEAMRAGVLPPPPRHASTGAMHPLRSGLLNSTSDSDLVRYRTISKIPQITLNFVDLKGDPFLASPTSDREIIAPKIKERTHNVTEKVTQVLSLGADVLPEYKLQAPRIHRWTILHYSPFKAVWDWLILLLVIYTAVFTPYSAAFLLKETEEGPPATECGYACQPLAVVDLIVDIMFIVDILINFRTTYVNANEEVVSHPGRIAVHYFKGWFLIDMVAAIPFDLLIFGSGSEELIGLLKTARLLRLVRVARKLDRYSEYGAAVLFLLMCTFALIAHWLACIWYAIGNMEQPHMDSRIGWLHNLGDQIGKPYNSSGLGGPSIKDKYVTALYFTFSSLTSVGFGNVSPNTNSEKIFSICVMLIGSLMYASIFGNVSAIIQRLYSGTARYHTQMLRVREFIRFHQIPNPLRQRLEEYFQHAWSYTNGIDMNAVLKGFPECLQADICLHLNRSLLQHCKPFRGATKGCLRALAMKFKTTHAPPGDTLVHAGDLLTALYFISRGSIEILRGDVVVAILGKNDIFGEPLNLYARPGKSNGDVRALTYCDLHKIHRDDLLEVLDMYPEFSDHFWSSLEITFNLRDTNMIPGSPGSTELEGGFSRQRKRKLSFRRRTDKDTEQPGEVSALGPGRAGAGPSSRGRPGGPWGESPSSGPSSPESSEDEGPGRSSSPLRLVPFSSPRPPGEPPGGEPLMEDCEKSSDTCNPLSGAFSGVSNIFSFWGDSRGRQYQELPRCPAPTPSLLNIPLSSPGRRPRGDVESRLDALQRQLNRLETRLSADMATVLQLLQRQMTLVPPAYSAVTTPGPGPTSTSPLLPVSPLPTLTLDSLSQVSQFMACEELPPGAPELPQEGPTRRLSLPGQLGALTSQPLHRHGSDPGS

SMILES	Ratio Ki [1]	IC50 [2]	Ratio Ki [3]	Ratio Ki [4]	Ratio Ki [5]	Ratio Ki [6]	Ratio Ki [7]	Ratio Ki [8]	Ratio Ki [9]	Ratio Ki [10]	Ki [11]	solubility [12]	Ratio [13]	efflux ratio [14]	CL free [15]	Activity [16]
Cc1nnc(CNc2cc(OC[C@H]3C[C@@H]3c3ccccn3)nc3cccnc23)s1	> 3600	25000 nM	> 3600	> 3600	> 3600	> 3600	> 3600	> 3600	> 3600	> 3600	0.11 nM	–	–	–	–	–
Cn1cc(CNc2cc(OC[C@H]3C[C@@H]3c3ccccn3)nc3cnccc23)cn1	> 7000	–	> 7000	> 7000	> 7000	> 7000	> 7000	> 7000	> 7000	> 7000	0.13 nM	149 µM (≈ 57.6 µg/mL)	6.3	–	–	–
Cc1nc(NCc2cnn(C)c2)cc(OC[C@H]2C[C@@H]2c2ccccn2)n1	> 67000	–	> 67000	> 67000	> 67000	> 67000	> 67000	> 67000	> 67000	> 67000	0.6 nM	–	–	–	–	–
Cc1c(NCc2cnn(C)c2)cc(OC[C@H]2C[C@@H]2c2ccccn2)nc1Cl	> 30000	–	> 30000	> 30000	> 30000	> 30000	> 30000	> 30000	> 30000	> 30000	0.047 nM	86 µM (≈ 33 µg/mL)	–	0.6	–	–
Cn1cc(CNc2cc(OC[C@H]3C[C@@H]3c3ccccn3)nc3ccncc23)cn1	> 20000	–	> 20000	> 20000	> 20000	> 20000	> 20000	> 20000	> 20000	> 20000	0.12 nM	22 µM (≈ 8.5 µg/mL)	24	–	–	–
Cc1ccc([C@H]2C[C@@H]2COc2cc(NCc3cnn(C)c3)nc(C)n2)nc1	> 425000	–	> 425000	> 425000	> 425000	> 425000	> 425000	> 425000	> 425000	> 425000	0.061 nM	–	–	–	284.4 L/h/kg	–
Cc1c(Cl)nc(OC[C@H]2C[C@@H]2c2ccccn2)nc1NCc1cnn(C)c1	> 2500	–	> 2500	> 2500	> 2500	> 2500	> 2500	> 2500	> 2500	> 2500	–	–	–	2	174 L/h/kg	–
Cc1nc(NCc2nnc(C)s2)cc(OC[C@H]2C[C@@H]2c2ccccn2)n1	> 45000	–	> 45000	> 45000	> 45000	> 45000	> 45000	> 45000	> 45000	> 45000	0.33 nM	–	–	–	11.1 L/h/kg	–
Cn1cc(CNc2cc(OC[C@H]3C[C@@H]3c3ccccn3)nc3cccnc23)cn1	> 2000	–	> 2000	> 2000	> 2000	> 2000	> 2000	> 2000	> 2000	> 2000	0.87 nM	81 µM (≈ 31.3 µg/mL)	–	0.7	–	–
Cc1c(Cl)cc(OC[C@H]2C[C@@H]2c2ccccn2)nc1NCc1cnn(C)c1	–	–	–	–	–	–	–	–	–	–	3.2 nM	–	–	–	–	–
Cn1cc(CNc2cc(OC[C@H]3C[C@@H]3c3ccccn3)nc3ccccc23)cn1	> 5000	–	> 5000	> 5000	> 5000	> 5000	> 5000	> 5000	> 5000	> 5000	0.49 nM	19 µM (≈ 7.32 µg/mL)	–	0.5	–	–
Cn1cc(CNc2cc(OC[C@H]3C[C@@H]3c3ccccn3)nc3ncccc23)cn1	–	–	–	–	–	–	–	–	–	–	8.6 nM	–	–	–	–	–
COc1ccc([C@H]2C[C@@H]2COc2cc(NCc3nnc(C)s3)nc(C)n2)nc1	> 225000	–	> 225000	> 225000	> 225000	> 225000	> 225000	> 225000	> 225000	> 225000	0.038 nM	–	–	–	31.8 L/h/kg	–
COc1cc2c(cc1OC)C(=O)C(CC1CCN(Cc3ccccc3)CC1)C2 (centres undefined)	–	–	–	–	–	–	–	–	–	–	–	–	–	–	–	Active
COc1ccc([C@H]2C[C@@H]2COc2cc(NCc3cnn(C)c3)nc(C)n2)nc1	> 490000	–	> 490000	> 490000	> 490000	> 490000	> 490000	> 490000	> 490000	> 490000	0.054 nM	–	–	–	424.8 L/h/kg	–
Cn1cc(CNc2cc(OC[C@H]3C[C@@H]3c3ccccn3)nc3ccnn23)cn1	> 5800	–	> 5800	> 5800	> 5800	> 5800	> 5800	> 5800	> 5800	> 5800	–	–	–	0.7	–	–
Cc1nc(C)c(CNc2nc(OCCCc3ccc4ccccc4n3)nc(Cl)c2C)s1	> 5000	–	> 5000	> 5000	> 5000	> 5000	> 5000	> 5000	> 5000	> 5000	–	–	–	–	720 L/h/kg	–
